ChEMBL document CHEMBL2074545, “Transport of bile acids, sulfated steroids, estradiol 17-beta-D-glucuronide, and leukotriene C4 by human multidrug resistance protein 8 (ABCC11)” (Mol Pharmacol, 2004)

Experiments:
[1] = target: ATP-binding cassette sub-family C member 11 (Homo sapiens) (UniProt Q96J66); test: TP_TRANSPORTER: inhibition of Estradiol-17beta-D-glucuronide uptake by Dehydroepiandrosterone-3-sulfate at a concentration of 10 uM in membrane vesicle from MRP8-expressing LLC-PK1 cells; type: functional, cell membranes; design: scale not given: the % may be the effect or the level left
Chain of ATP-binding cassette sub-family C member 11 (Homo sapiens) (Q96J66 whole entry): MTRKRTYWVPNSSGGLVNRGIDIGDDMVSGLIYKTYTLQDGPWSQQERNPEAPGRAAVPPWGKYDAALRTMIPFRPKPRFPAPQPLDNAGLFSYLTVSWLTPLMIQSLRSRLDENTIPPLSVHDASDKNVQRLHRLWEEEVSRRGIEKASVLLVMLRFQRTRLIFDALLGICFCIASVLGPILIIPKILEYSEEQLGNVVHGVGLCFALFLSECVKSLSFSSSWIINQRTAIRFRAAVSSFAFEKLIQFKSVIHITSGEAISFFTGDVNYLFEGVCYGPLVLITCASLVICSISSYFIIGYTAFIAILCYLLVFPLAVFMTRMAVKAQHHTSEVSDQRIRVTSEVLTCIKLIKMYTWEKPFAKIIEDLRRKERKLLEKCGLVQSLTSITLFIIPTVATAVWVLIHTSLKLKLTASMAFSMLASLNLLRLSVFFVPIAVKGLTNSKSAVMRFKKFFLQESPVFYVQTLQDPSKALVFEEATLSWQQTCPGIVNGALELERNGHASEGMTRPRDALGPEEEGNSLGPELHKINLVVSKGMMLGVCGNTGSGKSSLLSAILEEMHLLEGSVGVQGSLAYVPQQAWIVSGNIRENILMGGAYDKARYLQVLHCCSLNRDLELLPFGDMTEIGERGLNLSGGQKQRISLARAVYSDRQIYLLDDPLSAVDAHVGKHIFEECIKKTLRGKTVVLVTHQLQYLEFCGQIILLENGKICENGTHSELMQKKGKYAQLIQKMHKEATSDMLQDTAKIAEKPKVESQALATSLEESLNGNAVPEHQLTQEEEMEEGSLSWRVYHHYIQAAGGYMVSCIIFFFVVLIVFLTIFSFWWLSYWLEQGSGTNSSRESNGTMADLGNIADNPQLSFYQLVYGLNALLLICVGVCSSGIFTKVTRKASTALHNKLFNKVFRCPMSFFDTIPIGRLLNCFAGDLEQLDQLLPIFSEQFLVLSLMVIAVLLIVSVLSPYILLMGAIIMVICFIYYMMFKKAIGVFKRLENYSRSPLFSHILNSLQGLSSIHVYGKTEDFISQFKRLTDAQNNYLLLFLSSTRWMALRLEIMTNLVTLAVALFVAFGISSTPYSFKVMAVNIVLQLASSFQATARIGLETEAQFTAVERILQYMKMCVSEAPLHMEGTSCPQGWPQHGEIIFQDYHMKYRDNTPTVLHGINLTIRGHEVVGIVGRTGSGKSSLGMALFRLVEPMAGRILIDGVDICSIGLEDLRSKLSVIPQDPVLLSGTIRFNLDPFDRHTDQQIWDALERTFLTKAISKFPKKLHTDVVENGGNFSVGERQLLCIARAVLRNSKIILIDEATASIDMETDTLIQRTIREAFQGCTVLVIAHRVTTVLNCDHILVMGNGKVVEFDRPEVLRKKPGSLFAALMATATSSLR
In short: (§1)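 Vesicles (10 µg) from LLC-PK1-MRP8-3 cells incubated 10 min at 37°C with 1 µM [3H]E217βG plus modulator, in 0.25 M sucrose, 10 mM Tris-HCl pH 7.4, 10 mM MgCl2, creatine phosphate/creatine kinase, with 4 mM ATP or 4 mM AMP. Rapid filtration, scintillation counting. ATP-dependent uptake (ATP minus AMP) expressed as % of modulator-free uptake. At least three measurements, each in duplicate.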

[2] = target: ATP-binding cassette sub-family C member 11 (Homo sapiens) (UniProt Q96J66); test: TP_TRANSPORTER: inhibition of Estradiol-17beta-D-glucuronide uptake by Sildenifil at a concentration of 10 uM in membrane vesicle from MRP8-expressing LLC-PK1 cells; type: functional, cell membranes; design: scale not given: the % may be the effect or the level left; in short: as §1
[3] = target: ATP-binding cassette sub-family C member 11 (Homo sapiens) (UniProt Q96J66); test: TP_TRANSPORTER: inhibition of Estradiol-17beta-D-glucuronide uptake by Glycolithocholate at a concentration of 10 uM in membrane vesicle from MRP8-expressing LLC-PK1 cells; type: functional, cell membranes; design: scale not given: the % may be the effect or the level left; in short: as §1
[4] = target: ATP-binding cassette sub-family C member 11 (Homo sapiens) (UniProt Q96J66); test: TP_TRANSPORTER: inhibition of Estradiol-17beta-D-glucuronide uptake by cGMP at a concentration of 10 uM in membrane vesicle from MRP8-expressing LLC-PK1 cells; type: functional, cell membranes; design: scale not given: the % may be the effect or the level left; in short: as §1
[5] = target: ATP-binding cassette sub-family C member 11 (Homo sapiens) (UniProt Q96J66); test: TP_TRANSPORTER: inhibition of Estradiol-17beta-D-glucuronide uptake by Probenecid at a concentration of 10 uM in membrane vesicle from MRP8-expressing LLC-PK1 cells; type: functional, cell membranes; design: scale not given: the % may be the effect or the level left; in short: as §1
[6] = target: ATP-binding cassette sub-family C member 11 (Homo sapiens) (UniProt Q96J66); test: TP_TRANSPORTER: inhibition of Estradiol-17beta-D-glucuronide uptake by Indomethacin at a concentration of 10 uM in membrane vesicle from MRP8-expressing LLC-PK1 cells; type: functional, cell membranes; design: scale not given: the % may be the effect or the level left; in short: as §1
[7] = system: C[C@]12CC[C@@H]3c4ccc(O)cc4CC[C@H]3[C@@H]1CC[C@@H]2O[C@@H]1O[C@H](C(=O)O)[C@@H](O)[C@H](O)[C@H]1O; details: LLC-PK1; Membrane vesicle
[8] = system: CN(Cc1cnc2nc(N)nc(N)c2n1)c1ccc(C(=O)N[C@@H](CCC(=O)O)C(=O)O)cc1; details: LLC-PK1; Membrane vesicle
[9] = system: C[C@]12CC[C@H](OS(=O)(=O)O)CC1=CC[C@@H]1[C@@H]2CC[C@]2(C)C(=O)CC[C@@H]12; details: LLC-PK1; Membrane vesicle
[10] = target: ATP-binding cassette sub-family C member 11 (Homo sapiens) (UniProt Q96J66); test: TP_TRANSPORTER: inhibition of Estradiol-17beta-D-glucuronide uptake by 2,4-dinitrophenyl-S-glutathione at a concentration of 10 uM in membrane vesicle from MRP8-expressing LLC-PK1 cells; type: functional, cell membranes; design: scale not given: the % may be the effect or the level left; in short: as §1
[11] = target: ATP-binding cassette sub-family C member 11 (Homo sapiens) (UniProt Q96J66); test: TP_TRANSPORTER: inhibition of Estradiol-17beta-D-glucuronide uptake by Glycocholate at a concentration of 10 uM in membrane vesicle from MRP8-expressing LLC-PK1 cells; type: functional, cell membranes; design: scale not given: the % may be the effect or the level left; in short: as §1
[12] = target: ATP-binding cassette sub-family C member 11 (Homo sapiens) (UniProt Q96J66); test: TP_TRANSPORTER: inhibition of Estradiol-17beta-D-glucuronide uptake by MK-571 at a concentration of 10 uM in membrane vesicle from MRP8-expressing LLC-PK1 cells; type: functional, cell membranes; design: scale not given: the % may be the effect or the level left; in short: as §1
[13] = target: ATP-binding cassette sub-family C member 11 (Homo sapiens) (UniProt Q96J66); test: TP_TRANSPORTER: inhibition of Estradiol-17beta-D-glucuronide uptake by Leukotrien C4 at a concentration of 1 uM in membrane vesicle from MRP8-expressing LLC-PK1 cells; type: functional, cell membranes; design: scale not given: the % may be the effect or the level left; in short: as §1

Chain of ATP-binding cassette sub-family C member 11 (Homo sapiens), Q96J66 (Q96J66 whole entry): as above

## C[C@]12CC[C@H](OS(=O)(=O)O)CC1=CC[C@@H]1[C@@H]2CC[C@]2(C)C(=O)CC[C@@H]12
[1]
  Activity: 196%

## CCCc1nn(C)c2c(=O)[nH]c(-c3cc(S(=O)(=O)N4CCN(C)CC4)ccc3OCC)nc12
[2]
  Activity: 79%

## C[C@H](CCC(=O)NCC(=O)O)[C@H]1CC[C@H]2[C@@H]3CC[C@@H]4C[C@H](O)CC[C@]4(C)[C@H]3CC[C@]12C
[3]
  Activity: 16%

## Nc1nc2c(ncn2[C@@H]2O[C@@H]3COP(=O)(O)O[C@H]3[C@H]2O)c(=O)[nH]1
[4]
  Activity: 73%

## CCCN(CCC)S(=O)(=O)c1ccc(C(=O)O)cc1
[5]
  Activity: 76%

## COc1ccc2c(c1)c(CC(=O)O)c(C)n2C(=O)c1ccc(Cl)cc1
[6]
  Activity: 64%

## ATP-binding cassette sub-family C member 11 (Homo sapiens), Q96J66
[7]
  Km: 62.9 µM
[8]
  Km: 957 µM
[9]
  Km: 13 µM

## N[C@@H](CCC(=O)N[C@H](CSc1ccc([N+](=O)[O-])cc1[N+](=O)[O-])C(=O)NCC(=O)O)C(=O)O
[10]
  Activity: 17%

## C[C@H](CCC(=O)NCC(=O)O)[C@H]1CC[C@H]2[C@@H]3[C@H](O)C[C@@H]4C[C@H](O)CC[C@]4(C)[C@H]3C[C@H](O)[C@]12C
[11]
  Activity: 62%

## CN(C)C(=O)CCSC(SCCC(=O)O)c1cccc(/C=C/c2ccc3ccc(Cl)cc3n2)c1 (stereo not drawn)
[12]
  Activity: 25%

## CCCCC/C=C\C\C=C/C=C/C=C/[C@@H](SC[C@@H](NC(=O)CC[C@H](N)C(=O)O)C(=O)NCC(=O)O)[C@@H](O)CCCC(=O)O
[13]
  Activity: 72%
